Experimental data reported in ChEMBL document CHEMBL1821556, “Structure-activity relationships of antitubercular nitroimidazoles. 3. Exploration of the linker and lipophilic tail of ((s)-2-nitro-6,7-dihydro-5H-imidazo[2,1-b][1,3]oxazin-6-yl)-(4-trifluoromethoxybenzyl)amine (6-amino PA-824)” (J Med Chem, 2011).
≈ marks a conversion by molar mass, not a printed value.

Legend:
[1] = Elimination half life in mouse at 5 mg/kg, iv by LC/MS/MS analysis; format: ADME, organism-based; parameters: dose 5 mg/kg, route intravenous; conditions: in vivo, read-out: beta t1/2 (converted)
How it was run: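 Single intravenous dose of 5mg/kg, using the supernatant of a centrifuged formulation. Blood was sampled at time points from 1min to 24h after dosing. Plasma was extracted and analysed by LC/MS/MS. Pharmacokinetic parameters, including elimination half-life, came from non-compartmental analysis.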

[2] = tested on: Mycobacterium tuberculosis; assay: Antitubercular activity against Mycobacterium tuberculosis; format: functional
How it was run: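 Whole-cell assay against replicating Mtb, scored as MIC99 in μM. Run multiple times in two independent laboratories, with discrepant results repeated until concordant. Values are averages of multiple measurements ± SD.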

Liver [3] = assay: Intrinsic clearance in mouse liver microsome at 5 mg/kg, iv after 24 hrs by LC/MS/MS analysis; format: ADME; conditions: microsomes
Liver [4] = assay: Half life in mouse liver microsome at 5 mg/kg, iv after 24 hrs by LC/MS/MS analysis; format: ADME; conditions: microsomes
[5] = tested on: Mycobacterium tuberculosis; assay: Bactericidal activity against Mycobacterium tuberculosis assessed as minimum concentration required for anaerobicidal activity; format: functional
How it was run: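 Minimum anaerobicidal concentration (μM) against non-replicating Mtb. Run multiple times in two independent laboratories, with discrepant results repeated until concordant. Values are averages of multiple measurements ± SD.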

[6] = Solubility of the compound at pH 6.8; format: physicochemical; conditions: buffer
[7] = Solubility of the compound; format: physicochemical
How it was run: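 Solubility was measured in buffer at pH 6.8 and reported in μg/mL.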

SMILES | half-life [1] [min] | MIC99 [2] [µM] | CL (Liver [3]) [µL/min/mg] | t1/2 (Liver [4]) [min] | Activity [5] [µM] | solubility [6] [µg/mL] | solubility ([6]; read-out: solubility) [µg/mL] | solubility [7]
O=[N+]([O-])c1cn2c(n1)OC[C@@H](NCc1ccc(OC(F)(F)F)c(O)c1)C2 | 24 | 0.16 (≈ 0.0599 µg/mL) | 61.9 | 22.4 | 7.5 | – | – | –
CCC(N[C@@H]1COc2nc([N+](=O)[O-])cn2C1)c1ccc(OC(F)(F)F)cc1 (mixture of isomers) | – | 0.36 | – | – | 3.1 | – | – | –
O=[N+]([O-])c1cn2c(n1)OC[C@@H](NCc1ccc(OC(F)(F)F)cc1OC1CC1)C2 | – | 0.06 (≈ 0.0249 µg/mL) | 150.7 | 9.2 | 2 | 11 (≈ 26.5 µM) | – | –
CC(C)N(Cc1ccc(OC(F)(F)F)cc1)[C@@H]1COc2nc([N+](=O)[O-])cn2C1 | – | 0.34 (≈ 0.136 µg/mL) | 433 | 3.2 | 11 | < 2 | – | –
O=CN(Cc1ccc(OC(F)(F)F)cc1)[C@@H]1COc2nc([N+](=O)[O-])cn2C1 | – | 0.79 (≈ 0.305 µg/mL) | – | – | 12.5 | – | – | –
O=[N+]([O-])c1cn2c(n1)OC[C@@H](NCc1ccc(OC(F)(F)F)cc1Cl)C2 | – | 0.13 (≈ 0.0511 µg/mL) | 69.7 | 19.9 | 2.1 | 30 (≈ 76.4 µM) | – | –
O=[N+]([O-])c1cn2c(n1)OC[C@@H](OCc1ccc(OC(F)(F)F)c(O)c1)C2 | – | 0.14 (≈ 0.0525 µg/mL) | – | – | 8.3 | – | – | –
CN1CCN(c2cc(OC(F)(F)F)ccc2CN[C@@H]2COc3nc([N+](=O)[O-])cn3C2)CC1 | – | 2.2 (≈ 1 µg/mL) | – | – | 33 | – | – | –
O=[N+]([O-])c1cn2c(n1)OC[C@@H](NC(c1ccc(OC(F)(F)F)cc1)c1ncc[nH]1)C2 (mixture of isomers) | – | 0.52 | – | – | 17 | – | – | –
CC(=O)N(Cc1ccc(OC(F)(F)F)cc1)[C@@H]1COc2nc([N+](=O)[O-])cn2C1 | – | 50 (≈ 20 µg/mL) | – | – | >50 | – | – | –
O=[N+]([O-])c1cn2c(n1)OC[C@@H](OCc1ccc(OC(F)(F)F)cc1)C2 [PRETOMANID] | – | 0.63 (≈ 0.226 µg/mL) | – | – | 8.8 | – | – | –
O=[N+]([O-])c1cn2c(n1)OC[C@@H](NCc1ccc(OC(F)(F)F)cc1OCc1ccccc1)C2 | – | 0.24 (≈ 0.111 µg/mL) | – | – | 7.5 | – | – | –
CCCCC(N[C@@H]1COc2nc([N+](=O)[O-])cn2C1)c1ccc(OC(F)(F)F)cc1 (mixture of isomers) | – | 0.15 | – | – | 4.4 | – | – | –
O=[N+]([O-])c1cn2c(n1)OC[C@@H](NCc1ccc(OC(F)(F)F)cc1Br)C2 | – | 0.09 (≈ 0.0393 µg/mL) | – | – | 2 | – | – | –
O=[N+]([O-])c1cn2c(n1)OC[C@@H](NCc1ccc(OC(F)(F)F)c(Cl)c1)C2 | 258 | 0.12 (≈ 0.0471 µg/mL) | 103.4 | 13.4 | 4.2 | – | – | –
O=[N+]([O-])c1cn2c(n1)OC[C@@H](NCc1ccc(OC(F)(F)F)c(Oc3ccccc3)c1)C2 | – | 0.14 (≈ 0.0631 µg/mL) | 149 | 9.3 | 3.9 | – | < 2 | –
COc1cc(OC(F)(F)F)ccc1CN[C@@H]1COc2nc([N+](=O)[O-])cn2C1 | – | 0.23 (≈ 0.0893 µg/mL) | – | – | 5.2 | – | – | –
O=[N+]([O-])c1cn2c(n1)OC[C@@H](NCc1ccc(OC(F)(F)F)c(F)c1)C2 | – | 0.12 (≈ 0.0452 µg/mL) | 58.7 | 23.6 | 4.2 | – | – | –
O=[N+]([O-])c1cn2c(n1)OC[C@@H](NCc1ccc(OC(F)(F)F)cc1N1CCOCC1)C2 | – | 0.15 (≈ 0.0665 µg/mL) | – | – | 10 | – | – | –
CCNC(=O)N(Cc1ccc(OC(F)(F)F)cc1)[C@@H]1COc2nc([N+](=O)[O-])cn2C1 | – | 17 (≈ 7.3 µg/mL) | – | – | 69 | – | – | –
O=[N+]([O-])c1cn2c(n1)OC[C@@H](NCc1ccc(OC(F)(F)F)c(N3CCOCC3)c1)C2 | – | 0.15 (≈ 0.0665 µg/mL) | – | – | 7 | – | – | –
CN1CCN(c2cc(CN[C@@H]3COc4nc([N+](=O)[O-])cn4C3)ccc2OC(F)(F)F)CC1 | – | 0.17 (≈ 0.0776 µg/mL) | – | – | 7.8 | – | – | –
CCC(=O)N(Cc1ccc(OC(F)(F)F)cc1)[C@@H]1COc2nc([N+](=O)[O-])cn2C1 | – | – | – | – | – | – | – | Insoluble

SMILES | half-life [1] [min] | MIC99 [2] [µM] | CL (Liver [3]) [µL/min/mg] | t1/2 (Liver [4]) [min] | Activity [5] [µM] | solubility [6] [µg/mL] | solubility ([6]; read-out: solubility) [µg/mL] | solubility [7]
O=[N+]([O-])c1cn2c(n1)OC[C@@H](NCc1ccc(OC(F)(F)F)cc1N1CCCCC1)C2 | – | 0.21 (≈ 0.0927 µg/mL) | – | – | 11 | – | – | –
O=[N+]([O-])c1cn2c(n1)OC[C@@H](NC(c1ccc(OC(F)(F)F)cc1)c1ncco1)C2 (mixture of isomers) | – | 0.4 | – | – | 7.8 | – | – | –
CN(Cc1ccc(OC(F)(F)F)cc1)[C@@H]1COc2nc([N+](=O)[O-])cn2C1 | – | 0.15 (≈ 0.0558 µg/mL) | 124.9 | 11 | 2.5 | 10 (≈ 26.9 µM) | – | –
O=C(c1cccc(Cl)c1)N(Cc1ccc(OC(F)(F)F)cc1)[C@@H]1COc2nc([N+](=O)[O-])cn2C1 | – | 7.5 (≈ 3.73 µg/mL) | – | – | 21 | – | – | –
O=[N+]([O-])c1cn2c(n1)OC[C@@H](OCc1ccc(OC(F)(F)F)c(F)c1)C2 | – | 0.17 (≈ 0.0641 µg/mL) | – | – | 7.5 | – | – | –
O=[N+]([O-])c1cn2c(n1)OC[C@@H](NC(CO)c1ccc(OC(F)(F)F)cc1)C2 (mixture of isomers) | – | 0.3 | – | – | 11 | – | – | –
NC(=O)C(N[C@@H]1COc2nc([N+](=O)[O-])cn2C1)c1ccc(OC(F)(F)F)cc1 (mixture of isomers) | – | 0.41 | – | – | 30 | – | – | –
COc1cc(CO[C@@H]2COc3nc([N+](=O)[O-])cn3C2)ccc1OC(F)(F)F | – | 0.13 (≈ 0.0506 µg/mL) | – | – | 4.2 | – | – | –
CCCN(Cc1ccc(OC(F)(F)F)cc1)[C@@H]1COc2nc([N+](=O)[O-])cn2C1 | – | 0.11 (≈ 0.044 µg/mL) | 407 | 3.4 | 3.8 | < 2 | – | –
O=C(c1ccc(Cl)cc1)N(Cc1ccc(OC(F)(F)F)cc1)[C@@H]1COc2nc([N+](=O)[O-])cn2C1 | – | 1.3 (≈ 0.646 µg/mL) | – | – | 7.8 | – | – | –
O=[N+]([O-])c1cn2c(n1)OC[C@@H](NC(CCO)c1ccc(OC(F)(F)F)cc1)C2 (mixture of isomers) | – | 0.13 | – | – | 23 | – | – | –
O=[N+]([O-])c1cn2c(n1)OC[C@@H](NCc1ccc(OC(F)(F)F)cc1OCC1CC1)C2 | – | 0.1 (≈ 0.0428 µg/mL) | 866.3 | 1.6 | 4.2 | 6 (≈ 14 µM) | – | –
O=C(c1ccccc1Cl)N(Cc1ccc(OC(F)(F)F)cc1)[C@@H]1COc2nc([N+](=O)[O-])cn2C1 | – | 5.6 (≈ 2.78 µg/mL) | – | – | >50 | – | – | –
COC(=O)c1cc(CN[C@@H]2COc3nc([N+](=O)[O-])cn3C2)ccc1OC(F)(F)F | – | 0.14 (≈ 0.0583 µg/mL) | – | – | 11 | – | – | –
CCCC(N[C@@H]1COc2nc([N+](=O)[O-])cn2C1)c1ccc(OC(F)(F)F)cc1 (mixture of isomers) | – | 0.27 | – | – | 3.8 | – | – | –
O=[N+]([O-])c1cn2c(n1)OC[C@@H](NCc1ccc(OC(F)(F)F)cc1F)C2 | – | 0.12 (≈ 0.0452 µg/mL) | 95.6 | 14.5 | 2.5 | 72 (≈ 191 µM) | – | –
CC(N[C@@H]1COc2nc([N+](=O)[O-])cn2C1)c1ccc(OC(F)(F)F)cc1 (mixture of isomers) | – | 0.44 | – | – | 5.6 | – | – | –
O=C(c1ccccc1)N(Cc1ccc(OC(F)(F)F)cc1)[C@@H]1COc2nc([N+](=O)[O-])cn2C1 | – | 8.8 (≈ 4.07 µg/mL) | – | – | >50 | – | – | –
O=[N+]([O-])c1cn2c(n1)OC[C@@H](NCc1ccc(OC(F)(F)F)cc1Oc1ccccc1)C2 | – | 0.06 (≈ 0.027 µg/mL) | 216.6 | 6.4 | 4.4 | 3 (≈ 6.66 µM) | – | –
O=[N+]([O-])c1cn2c(n1)OC[C@@H](NCc1ccc(OC(F)(F)F)cc1O)C2 | – | 0.09 (≈ 0.0337 µg/mL) | 96.9 | 14.3 | 4.4 | 25 (≈ 66.8 µM) | – | –
COc1cc(CN[C@@H]2COc3nc([N+](=O)[O-])cn3C2)ccc1OC(F)(F)F | – | 0.07 (≈ 0.0272 µg/mL) | – | – | 2.1 | – | – | –
O=[N+]([O-])c1cn2c(n1)OC[C@@H](NCc1ccc(OC(F)(F)F)cc1)C2 | – | 0.36 (≈ 0.129 µg/mL) | – | – | 14 | – | – | –
